Results published in ChEMBL document CHEMBL1142940, “Use of simple docking methods to screen a virtual library for heteroactivators of cytochrome P450 2C9” (J Med Chem, 2007).
“And” between values parts separate entries of the source, which are not always exact repeats. Equal values may be shown once.

Key:
[1] = target: T1, CYP2C9 (Homo sapiens, UniProt P11712); experiment: (§1) Activation of human CYP2C9 assessed as (S)-Flurbiprofen hydroxylation; type: ADME; set-up: concentration or dose not given beside the values; conditions: probe (S)-flurbiprofen
Method in brief: (§2)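 Reconstituted CYP2C9 (5 pmol) in 0.2 mL incubations with 20 μM (S)-flurbiprofen held constant, 50 mM potassium phosphate pH 7.4, 37 °C for 20 min. Test compounds diluted in DMSO (1% final in all reactions, controls included), screened on a log scale from 0.001–1000 μM depending on solubility. 4′-OH flurbiprofen formation measured after quench. Triplicate reactions.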

[2] = target: T2, Cytochrome P450 2C9 (Homo sapiens, UniProt P11712); experiment: Activation of human CYP2C9 assessed as (S)-Flurbiprofen hydroxylation; set-up: concentration or dose not given beside the values
[3] = target: T1, CYP2C9; experiment: Inhibition of human CYP2C9 assessed as (S)-Flurbiprofen hydroxylation at 100 uM; type: ADME; conditions: probe (S)-flurbiprofen; method in brief: as §2
[4] = target: T1, CYP2C9; experiment: Inhibition of human CYP2C9 assessed as (S)-Flurbiprofen hydroxylation at 1 uM; type: ADME; conditions: probe (S)-flurbiprofen
Method in brief: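 Reconstituted CYP2C9 (5 pmol) in 0.2 mL incubations with 20 μM (S)-flurbiprofen held constant, in 50 mM potassium phosphate pH 7.4. Run at 37 °C for 20 min, then quenched, and 4′-OH flurbiprofen formation measured. Test compounds were dosed from DMSO on a log scale, with 1% DMSO final in all reactions, in triplicate. Activity is reported as % change versus control.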

[5] = target: T2, Cytochrome P450 2C9; experiment: as §1; type: ADME; set-up: concentration or dose not given beside the values; method in brief: as §2

T2 sequence (P11712 whole entry): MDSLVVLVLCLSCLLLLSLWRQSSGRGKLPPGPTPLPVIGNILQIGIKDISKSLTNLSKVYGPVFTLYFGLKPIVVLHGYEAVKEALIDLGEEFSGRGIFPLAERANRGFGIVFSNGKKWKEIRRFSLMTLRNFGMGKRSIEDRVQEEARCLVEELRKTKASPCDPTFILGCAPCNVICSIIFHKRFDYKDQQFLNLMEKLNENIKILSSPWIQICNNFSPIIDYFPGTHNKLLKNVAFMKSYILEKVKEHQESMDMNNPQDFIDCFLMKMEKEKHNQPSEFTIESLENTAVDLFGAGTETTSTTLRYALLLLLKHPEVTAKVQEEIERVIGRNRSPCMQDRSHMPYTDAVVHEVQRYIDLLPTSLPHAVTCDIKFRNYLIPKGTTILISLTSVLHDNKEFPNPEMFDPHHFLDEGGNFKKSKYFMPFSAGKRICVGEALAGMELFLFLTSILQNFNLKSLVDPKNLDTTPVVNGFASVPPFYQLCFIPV
T1 sequence (P11712 whole entry): as above

| SMILES | activity [1] [%] | activity [2] [%] | further results |
| --- | --- | --- | --- |
| CC(=O)Oc1ccc(S(=O)(=O)c2ccc(OC(C)=O)cc2)cc1 | 8 |  |  |
| Cc1ccc(S(=O)(=O)c2ccc(C)cc2)cc1 | 50.6 |  |  |
| O=C(O)c1ccc(S(=O)(=O)c2ccc(C(=O)O)cc2)cc1 |  | -5 |  |
| O=C(c1ccc(F)cc1)c1cnc2sccn12 |  |  | inhibition at 100 µM [3]: 50% |
| NCC(=O)Nc1ccc2ccccc2c1 | 4.4 |  |  |
| CN1C(=O)N(c2ccc(Cl)c(Cl)c2)C(=N)C1=S |  |  | inhibition at 100 µM [3]: 50% |
| Cc1cccc(C(=O)[C@@H](O)c2cccc(C)n2)n1 | 46 |  |  |
| Cn1c(=O)[nH]c(=O)c2ncn(CC(=O)c3ccc(F)cc3)c21 | 7.7 |  |  |
| [O-][S+](c1ccccc1)c1ccccc1 | 3.5 |  |  |
| Nc1ccc(S(=O)(=O)c2ccc([N+](=O)[O-])cc2)cc1 |  | -10.6 |  |
| Cc1ccc([C@@H]2NC(=O)c3ccccc3N2)cc1 | 6.6 |  |  |
| Nc1cc(N)c(N)cc1N |  |  | inhibition at 1 µM [4]: 50% |
| COc1ccc(S(=O)(=O)c2ccc(OC)cc2)cc1 |  | -25 |  |
| Cn1c(=O)c2c(ncn2CN2CCCC2)n(C)c1=O | 3 |  |  |
| O=S(=O)(c1ccc(O)cc1)c1ccc(O)cc1 | 95 |  |  |
| O=S(=O)(c1ccccc1)c1ccccc1 [(PHENYLSULFONYL)BENZENE] | 40 |  |  |
| Nc1ccc(S(=O)(=O)c2ccc(N)cc2)cc1 [DAPSONE] |  |  | activity [5]: 95% and 64.1% |
| c1ccc2c(c1)sc1ccccc12 [DIBENZOTHIOPHENE] |  | -10.6 |  |
| Nc1ccc(S(=O)(=O)Nc2ncccn2)cc1 [SULFADIAZINE] |  | -17.1 |  |
| Cc1cc(C)nc(NS(=O)(=O)c2ccc(N)cc2)n1 [SULFAMETHAZINE] |  | -18.8 |  |
